Data on nine compounds can be found in ChEMBL document CHEMBL2203084, “Halogenated pentamethine cyanine dyes exhibiting high fidelity for G-quadruplex DNA” (Bioorg Med Chem, 2012).

Common to all, as to assay type: nucleic-acid assay
Assay [1] deals with Nucleic Acid. Briefly: Binding affinity to c-myc quadruplex DNA by mass spectrometry. In outline:
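ESI-MS: c-myc DNA dialyzed against 50 mM ammonium acetate pH 7.2. Samples of 25–30 µM DNA with ligand at 0:1 to 4:1 molar ratios, infused directly at 5 µL/min. Capillary 2200 V, cone 30 V, desolvation 70 °C, source 100 °C. Spectra were collected for 10 min, with the last 2 min analyzed.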

Assay [2] relates to Nucleic Acid. Briefly: Binding affinity to Tel22 G-quadruplex DNA at 3:1 compound to DNA ratio by circular dichroism analysis. In outline: (§1)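 CD spectra were recorded at 25 °C in 50 mM KCl with 4 µM single-strand quadruplex, 1 cm quartz cuvette, scan 50 nm/min, response 1 s. Ligand was titrated at increasing ligand:quadruplex ratios, and induced CD in the ligand absorbance region was assessed qualitatively.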
Background: Circular dichroism is widely used to follow secondary structure.

Assay [3] relates to Nucleic Acid. Briefly: Binding affinity to Tel22 G-quadruplex DNA at 2:1 compound to DNA ratio by UV-spectrometer. The essentials: (§2)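 UV thermal denaturation in 1 cm quartz cuvettes; DNA at 2–3 µM single strand in HEPES buffer (50 mM KCl). Compound:DNA ratios 0:1 to 6:1. Absorbance followed versus temperature at 295 nm for Tel22 and 260 nm for the AATT hairpin duplex. ΔTm is the average of two independent trials, reproducible within 0.5 °C.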

The test system of assay [4] is Nucleic Acid. Briefly: Binding affinity to duplex DNA by two site-mode surface plasmon resonance analysis. The essentials: (§3)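 SPR: 5′-biotinylated DNA captured on a streptavidin chip (350–400 RU), with a blank reference cell. Ligand series from 1 nM to 1 µM injected at 25 µL/min for 5 min to steady state, then 5 min dissociation. Surface regenerated with 10 mM glycine pH 2.5. Steady-state RU was converted using predicted RUmax. Values are the mean of two experiments.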
Background: SPR reads the build-up and loss of mass on a sensor chip optically.

Assay [5] relates to Nucleic Acid. Briefly: Binding affinity to c-myc quadruplex DNA by two site-mode surface plasmon resonance analysis. In outline:
as §3

Assay [6] relates to Nucleic Acid. Briefly: Binding affinity to Tel22 G-quadruplex DNA at 6:1 compound to DNA ratio by UV-spectrometer. The essentials:
as §2

For assay [7], the system named is Nucleic Acid. Briefly: Binding affinity to Tel22 G-quadruplex DNA by two site-mode surface plasmon resonance analysis. The essentials:
as §3

The subject of assay [8] is Nucleic Acid. Briefly: Binding affinity to duplex DNA at 6:1 compound to DNA ratio by UV-spectrometer. In outline: as §2
The test system of assay [9] is Nucleic Acid. Briefly: Binding affinity to Tel22 G-quadruplex DNA at 4:1 compound to DNA ratio by UV-spectrometer. In outline:
as §2

The subject of assay [10] is Nucleic Acid. Briefly: Binding affinity to c-myc quadruplex DNA by circular dichroism analysis. The essentials: as §1
In assay [11] the test system is Nucleic Acid. Briefly: Binding affinity to duplex DNA by isothermal titration calorimetry. In outline:
(§4)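 ITC: ligand at 200 µM in Tris/K+ buffer injected into DNA at 20 µM in the same buffer, every 300 s, 29 injections. Heats of dilution were measured by injection into buffer and subtracted. The first injection was discarded. ΔH was from a single-site fit of heat per mole against molar ratio.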
A general note: In ITC the heat of successive injections is recorded.

Assay [12] concerns Nucleic Acid. Briefly: Binding affinity to Tel22 G-quadruplex DNA by isothermal titration calorimetry. In outline:
as §4

For assay [13], the system named is Nucleic Acid. Briefly: Binding affinity to c-myc quadruplex DNA by isothermal titration calorimetry. The essentials: as §4

Active and inactive are the calls of the source. The rule behind the calls is not given here.

Usually ΔTm stands for the change in melting temperature against a reference sample. `CC1(C)C(/C=C/C=C/C=C2/N(CCC[N+](C)(C)C)c3ccccc3C2(C)C)=[N+](CCC[N+](C)(C)C)c2ccccc21`: the result in [1], in assay [2] and in assay [10] was Active. Also, the ΔTm in [3] was 2.1 °C; in assay [6] it was 8.7 °C; in assay [8], 0 °C; in [9], 4.6 °C. The outcome in assay [4] was inactive. The Kb in assay [5] is 0.07 ×10⁶ /M; in [7] it was 0.17 ×10⁶ /M.

For `CC1(C)C(/C=C/C(Br)=C/C=C2/N(CCC[N+](C)(C)C)c3ccccc3C2(C)C)=[N+](CCC[N+](C)(C)C)c2ccccc21`, the outcome in assay [1], in assay [12] and in assay [13] was Active. The outcome in assay [11] and in assay [4] was inactive. Further, the ΔTm in [3] was 4.6 °C; in [6], 15.6 °C; in [8], 0.1 °C; in assay [9] it was 11.6 °C. For the same compound, the results for the Kb in [5] and in assay [7] were 0.07 ×10⁶ /M and 0.74 ×10⁶ /M, respectively.

For the compound `CC1(C)C(/C=C/C(Br)=C/C=C2/N(CCC[N+](C)(C)C)c3ccc(Cl)cc3C2(C)C)=[N+](CCC[N+](C)(C)C)c2ccc(Cl)cc21`, the thermal shift (ΔTm) in assay [3] turned out to be 8 °C; in [6], 20 °C; in [8], 1.8 °C; in assay [9] it was 17 °C. For the same compound, the outcome in assay [4] was inactive. The Kb in assay [5] came to 0.25 ×10⁶ /M; in assay [7], 0.13 ×10⁶ /M.

`CC1(C)C(/C=C/C(Cl)=C/C=C2/N(CCC[N+](C)(C)C)c3ccccc3C2(C)C)=[N+](CCC[N+](C)(C)C)c2ccccc21`: the shift in melting temperature (ΔTm) in assay [3] was 4.6 °C; in assay [6], 13.2 °C; in [8], 2.8 °C; in [9] it was 12.2 °C. Also, in [4], the result was inactive. For the same compound, the Kb turned out to be 0.6 ×10⁶ /M in [5] and 0.08 ×10⁶ /M in assay [7].

With `CC1(C)C(/C=C/C(Cl)=C/C=C2/N(CCC[N+](C)(C)C)c3ccc(Br)cc3C2(C)C)=[N+](CCC[N+](C)(C)C)c2ccc(Br)cc21`, the ΔTm in assay [3] turned out to be 9 °C; in assay [6], 21 °C; in assay [8], 2.5 °C; in assay [9], 16 °C. The outcome in assay [4] was inactive. Also, the Kb in [5] was determined as 0.2 ×10⁶ /M; in [7] it was 0.05 ×10⁶ /M.

For `CC1(C)C(/C=C/C=C/C=C2/N(CCC[N+](C)(C)C)c3ccc(Br)cc3C2(C)C)=[N+](CCC[N+](C)(C)C)c2ccc(Br)cc21`, the result in assay [11] and in assay [4] was inactive. Further, the outcome in [2] and in assay [10] was Active. For the same compound, the ΔTm was found to be 2.5 °C in [3], 1.1 °C in assay [8] and 15.6 °C in [9]. For the same compound, the values for the Kb in assay [5] and in assay [7] were 3.6 ×10⁶ /M and 0.59 ×10⁶ /M, respectively.

For `CC1(C)C(/C=C/C=C/C=C2/N(CCC[N+](C)(C)C)c3ccc(Cl)cc3C2(C)C)=[N+](CCC[N+](C)(C)C)c2ccc(Cl)cc21`, the thermal shift (ΔTm) in [3] was 3.1 °C; in assay [6], 13.2 °C; in assay [8] it was 0.5 °C; in assay [9], 8.9 °C. Moreover, the result in assay [4] was inactive. The Kb result in assay [5] and in assay [7] was “inactive” in each case.

On to `CC1(C)C(/C=C/C(Cl)=C/C=C2/N(CCC[N+](C)(C)C)c3ccc(Cl)cc3C2(C)C)=[N+](CCC[N+](C)(C)C)c2ccc(Cl)cc21`, for which the ΔTm is 7 °C in assay [3], 19 °C in assay [6], 2.3 °C in assay [8] and 15 °C in assay [9]. Moreover, the outcome in assay [4] was inactive. The results for the Kb in [5] and in assay [7] were 0.23 ×10⁶ /M and 0.08 ×10⁶ /M, respectively.

`CC1(C)C(/C=C/C(Br)=C/C=C2/N(CCC[N+](C)(C)C)c3ccc(Br)cc3C2(C)C)=[N+](CCC[N+](C)(C)C)c2ccc(Br)cc21`: the outcome in [11] and in [4] was inactive. Also, the outcome in assay [2] and in [10] was Active. Further, the ΔTm in assay [3] is 8 °C; in assay [6], 20.3 °C; in [8] it was 1.2 °C; in assay [9], 16.2 °C. Moreover, the Kb in [5] came out at 2 ×10⁶ /M; in assay [7], 0.06 ×10⁶ /M.
